KCNQ1 block: inhibitors of human KCNQ1 potassium channel. B-score at 10 µM. AID 2642. 1.3% of 310,000 active. CHO-K1 KCNQ1, FluxOR thallium flux fluorescence; hits give high values. P51787;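 active means compounds whose thallium flux B-score, printed positive for inhibition, exceeds three library SD while starting fluorescence stays within three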;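 further: channel opened by potassium depolarization with thallium stimulus after 20 min compound exposure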
hERG protect: hERG (human) protection from proarrhythmic block | Q12809 | CHO-hERG, FluxOR thallium flux, dofetilide IC70 present | 0.51% of 310,000 active | activation (rescue from dofetilide block), less the hit threshold, % at 10 µM;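 active means activation above the mean of controls blocked by dofetilide plus 5 SD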;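 further: thallium influx through hERG after potassium depolarization seen as dye fluorescence rise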
KCNK3 block: human KCNK3 channel inhibition, primary screen; CHO-KCNK3 thallium flux, FluxOR fluorescence; hits give low values; B-score at 10 µM; 0.84% of 340,000 active;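 active means B-score under library mean minus 4 SD, starting fluorescence ratio at most library mean plus 5 SD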;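 further: more negative B-score means stronger inhibition of thallium flux through KCNK3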
KCNQ1 pot: potentiators or activators of human KCNQ1 potassium channel | 0.35% of 310,000 active | P51787 | CHO-K1 KCNQ1, thallium flux FluxOR fluorescence; hits give high values | B-score at 10 µM;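 active means fluorescence ratio B-score, a plate-corrected score, at least three library SD, with initial intensity B-score within 5 SD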
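Material: CHO-K1 cells stably expressing KCNQ1. Medium: assay buffer for compound exposure, DMSO matched across wells. Reagent: K+/Tl+ depolarizing stimulus. Compound dosing: single-concentration screen. Times: 37 °C overnight plating, 90-min dark dye load, 20-min compound pretreatment. Technique: FluxOR Tl+ flux fluorescence.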
Kir21 inh: inhibitors of mouse Kir2.1 inward-rectifier potassium channel; 0.85% of 310,000 active; HEK293-Kir2.1, FluxOR thallium flux fluorescence; hits give low values; AID 1672; B-score at 10 µM; P35561;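 active means fluorescence ratio B-score at or below minus 3 SD of library scores, with starting-brightness B-score within 2 SD, cut at about -4.2 in these data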;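 further: channel flux triggered by added potassium and thallium sulfate stimulus; B-score of peak minus minimum fluorescence over baseline after thallium stimulus; more negative B-score means stronger Kir2.1 block with less thallium influx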
KCNK9 inh: human KCNK9 channel inhibition; Q9NPC2; HEK293 KCNK9, FluxOR thallium flux fluorescence; hits give low values; B-score at 10 µM; 1.2% of 310,000 active; AID 488922;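 active means ratio B-score over 3 SD below the library mean, with starting fluorescence within 5 SD of its mean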;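 further: negative B-score means less thallium flux so channel inhibition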
Target sequence (Q9NPC2 whole entry, looked up): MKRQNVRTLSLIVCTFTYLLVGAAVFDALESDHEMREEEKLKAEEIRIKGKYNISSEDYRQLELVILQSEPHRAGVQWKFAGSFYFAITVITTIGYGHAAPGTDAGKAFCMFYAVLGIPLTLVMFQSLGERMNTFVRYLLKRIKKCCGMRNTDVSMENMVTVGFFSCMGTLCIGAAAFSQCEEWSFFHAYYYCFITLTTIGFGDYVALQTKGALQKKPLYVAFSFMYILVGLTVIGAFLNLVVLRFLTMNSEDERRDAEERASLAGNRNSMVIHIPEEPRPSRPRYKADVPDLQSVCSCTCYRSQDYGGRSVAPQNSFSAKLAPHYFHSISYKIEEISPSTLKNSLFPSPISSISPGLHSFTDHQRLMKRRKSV
KCNK9 inh conf: confirmation of human KCNK9 potassium channel inhibitors | 43% of 4,900 active | HEK293 KCNK9 cells, FluxOR thallium flux fluorescence | shares compounds with KCNK9 inh | AID 492992 | inhibition, % at 10 µM;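 active means thallium signal inhibited by more than 5 SD of the compound-free buffer control wells, on both duplicate plates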
Kir2-1 spec: mouse Kir2.1 off-target activity of KCNK9 modulators | AID 492993 | shares compounds with KCNK9 inh | Kir2.1 cells, FluxOR thallium flux fluorescence | inhibition, % at 10 µM | 4% of 4,900 active;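 active means thallium signal drop more than 5 SD beyond the mean of the no-compound control wells, seen in both duplicate plates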;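 further: signal is fluorescence rise after thallium addition divided by baseline fluorescence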
HEK293 Tl ctr: non-induced cell nonspecific activity of KCNK9 modulators; shares compounds with KCNK9 inh; non-induced KCNK9-HEK293, FluxOR thallium flux; inhibition, % at 10 µM; 40% of 4,900 active;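 active means thallium signal drop beyond 5 SD of the untreated control mean, on both duplicate plates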
Each line names hits and unclear results; the compound was inactive in the other large screens (follow-up assays come after a bar, where shown). This is a sample that favours compounds with a hit; in the whole collection about 3.7% have one here.

COCCn1c(C)cc(/C=N/NC(=O)c2cc3ccccc3cc2O)c1C	none (no result: KCNQ1 block, hERG protect, KCNQ1 pot, Kir21 inh, KCNK9 inh)
O=c1[nH][nH]c(-c2ccccc2O)c1C(C[N+](=O)[O-])c1ccc(Br)cc1 (stereo unspecified)	none
COc1ccc(Cl)cc1-n1c(C)ccc1C	none
COc1ccccc1C(=O)Nc1ccccc1N1CCCCC1	none
CCn1c(SCC(=O)NC2CCCC2)nnc1C(C)C	none
CCOC(=O)CSC1=NC(=O)/C(=C/c2ccc(OC)cc2)S1	none
COc1ccc(CNC(=O)C(c2ccc(C)cc2)N(Cc2cccs2)C(=O)c2ccc3c(c2)OCCO3)cc1 (stereo unspecified)	none | KCNK9 inh conf inactive | Kir2-1 spec inactive | HEK293 Tl ctr inactive
C#CCCOC(=O)Nc1ccccc1	none
CC(C)c1ccc(NC(=O)c2cccc(Br)c2)cc1	KCNK9 inh -8.8 | KCNK9 inh conf 38% | Kir2-1 spec inactive | HEK293 Tl ctr inactive
CCCNC(=O)c1c(CSc2ccc(Cl)cc2)noc1C(=O)NCc1ccccc1	none | KCNK9 inh conf inactive | Kir2-1 spec inactive | HEK293 Tl ctr inactive
COc1ccccc1C(=O)/C=C/c1ccc(N2CCCCC2)c([N+](=O)[O-])c1	KCNK9 inh -9.96 | KCNK9 inh conf 50.0% | Kir2-1 spec inactive | HEK293 Tl ctr 31.0%
COc1ccccc1CN1C[C@@H]2C[C@@H](c3ccccc3C)N3CCC[C@@]23C1=O	none | KCNK9 inh conf inactive | Kir2-1 spec inactive | HEK293 Tl ctr inactive
CCOc1ccccc1NC(=O)C1C2CCC3C(CCC21)C3(Cl)Cl (stereo unspecified)	none | KCNK9 inh conf inactive | Kir2-1 spec inactive | HEK293 Tl ctr 32%
CCNC(=O)NC(=O)COC(=O)CCc1nc(=O)c2ccccc2n1C	none
N#Cc1c(Nc2cccc(F)c2)sc2c(O)cc(=O)[nH]c12	none
O=C(CN1C(=O)c2cccnc2Oc2ccc(Cl)cc21)N1CCCC1	none
CC(On1c(-c2ccccc2)nc2ccc(Cl)cc21)C(=O)O (stereo unspecified)	none
Clc1cccc(CN2CCc3c([nH]c4ccccc34)C2)c1	none
COc1ccccc1NC1=C(Cl)C(=O)N(C2CCCCC2)C1=O	KCNK9 inh -8.53 | KCNK9 inh conf 58.5% | Kir2-1 spec inactive | HEK293 Tl ctr 29.0%
Cc1ccccc1Nc1scc(-c2ccc(Cl)cc2)[n+]1-c1ccccc1C	KCNK9 inh -8.4 | KCNK9 inh conf 62% | Kir2-1 spec inactive | HEK293 Tl ctr inactive
O=C(c1ccc(C(F)(F)F)cc1)C1CCCN(Cc2cccn2-c2ncccn2)C1 (stereo unspecified)	none | KCNK9 inh conf inactive | Kir2-1 spec inactive | HEK293 Tl ctr inactive
COC(=O)c1ccccc1NC(=O)N1CCN(c2ccc(OC)cc2)CC1	none
NS(=O)(=O)c1cc(C(=O)N2CCNC(=O)C2)ccc1Cl	none
CC1(C)CC(=O)C2=C(C1)NC(SCC(=O)Nc1ccccc1)=C(C#N)C2c1ccco1 (stereo unspecified)	none
CCOc1ccc2[nH]c3c(NCCOC)ncnc3c2c1	none
CCOC(=O)Cn1nc(-c2ccccc2)c2ccccc2c1=O	none
CC(C)C[C@H]1CN=C(Nc2ccccc2)N1CCCC1CCCCC1	none
COc1cccc(Nc2nc(-c3cccc(N4C(=O)c5ccccc5C4=O)c3)cs2)c1	none | KCNK9 inh conf inactive | Kir2-1 spec inactive | HEK293 Tl ctr inactive
CCC(OC(=O)c1cccs1)C(=O)NCc1ccc(C)cc1 (stereo unspecified)	none
CCOC(=O)Cn1cc(C#N)c2cccc(CC)c21	none
Cc1ccc(CSc2nnc(C(F)(F)F)n2Cc2ccc(F)cc2)cc1	KCNK9 inh -9.6 | KCNK9 inh conf 29% | Kir2-1 spec inactive | HEK293 Tl ctr 39%
Cc1ccc(C)c(OCCC(=O)OCC(=O)Nc2ccc(C)c(S(=O)(=O)N3CCCCC3)c2)c1	KCNK9 inh -11 | KCNK9 inh conf inactive | Kir2-1 spec inactive | HEK293 Tl ctr 29%
COc1cc(C2c3cc4c(cc3OC(NCc3ccccc3)C2C)OCO4)cc(OC)c1OC (stereo unspecified)	none (no result: KCNQ1 block, hERG protect, KCNQ1 pot, Kir21 inh, KCNK9 inh)
O=C(c1cccc([N+](=O)[O-])c1)c1ccc2[nH]c(=O)[nH]c2c1	none
Cc1onc(-c2c(F)cccc2Cl)c1C(=O)OCC(=O)NC(c1ccccc1)c1ccccc1	KCNK9 inh -8.3 | KCNK9 inh conf 25% | Kir2-1 spec inactive | HEK293 Tl ctr 29%
CCOC(=O)C1CSC2(CCC(c3ccccc3)CC2)N1 (stereo unspecified)	none | KCNK9 inh conf inactive | Kir2-1 spec inactive | HEK293 Tl ctr inactive
CN(Cc1ccc(F)cc1)C(=O)c1cccc(S(=O)(=O)N2CCN(c3ccc(F)cc3)CC2)c1	none
CCOC(=O)C(C(=O)OCC)c1c([N+](=O)[O-])c(=O)n2c3c(cccc13)CCC2	none
O=C(Nc1cccc(-c2cccc(F)c2)c1)C1CCN(CC2CCOC2)CC1 (stereo unspecified)	none
Cc1ccc(C(=O)N2N=C(c3ccccc3)CC2(O)C(F)(F)F)o1 (stereo unspecified)	KCNK9 inh -11 | KCNK9 inh conf 55% | Kir2-1 spec inactive | HEK293 Tl ctr 32%
CN1c2ccccc2-c2nc3ccccc3n2C1c1cccs1 (stereo unspecified)	KCNK9 inh -8.58 | KCNK9 inh conf 37.5% | Kir2-1 spec inactive | HEK293 Tl ctr 41.5%
O=C(O)C(c1ccccc1)N1C(=O)c2cccc3cccc(c23)C1=O (stereo unspecified)	none
O=C(O/N=C1\CCCCC1c1ccc([N+](=O)[O-])cc1[N+](=O)[O-])c1c(F)cccc1F (stereo unspecified)	none
C[C@@H](CSc1ccccc1)CN1CC[C@H](C(C)(C)C)CCC1=O	Kir21 inh -5.3 | KCNK9 inh conf inactive | Kir2-1 spec inactive | HEK293 Tl ctr inactive

Source: PubChem (Johns Hopkins Ion Channel Center)
